Screens: PubChem BioAssay, several laboratories
TRAIL sens C8 = caspase-8 TRAIL sensitization; NB7+C8 cells + TRAIL, ATPlite viability luminescence; inhibition (viability loss, TRAIL sensitization), % at 10 µM; hit rate 1% among 360,000; AID 624354;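 active = compounds causing at least 50% loss of cell viability in the single-dose screen, relative to plate controls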
FLuc act counter = affects firefly luciferase, flagging false hits in luciferase stimulation screens; ATPlite luciferase biochemical, luminescence, 10 min; 0 = ATP-free wells, 1 = DMSO control; activation factor at 10 µM; AID 1027; 200,000 tested, under 10 active;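 active = luciferase activation factor, scaled between plate controls, of at least 2 with compound at 10 µM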
Target sequence (P08659 whole entry, looked up): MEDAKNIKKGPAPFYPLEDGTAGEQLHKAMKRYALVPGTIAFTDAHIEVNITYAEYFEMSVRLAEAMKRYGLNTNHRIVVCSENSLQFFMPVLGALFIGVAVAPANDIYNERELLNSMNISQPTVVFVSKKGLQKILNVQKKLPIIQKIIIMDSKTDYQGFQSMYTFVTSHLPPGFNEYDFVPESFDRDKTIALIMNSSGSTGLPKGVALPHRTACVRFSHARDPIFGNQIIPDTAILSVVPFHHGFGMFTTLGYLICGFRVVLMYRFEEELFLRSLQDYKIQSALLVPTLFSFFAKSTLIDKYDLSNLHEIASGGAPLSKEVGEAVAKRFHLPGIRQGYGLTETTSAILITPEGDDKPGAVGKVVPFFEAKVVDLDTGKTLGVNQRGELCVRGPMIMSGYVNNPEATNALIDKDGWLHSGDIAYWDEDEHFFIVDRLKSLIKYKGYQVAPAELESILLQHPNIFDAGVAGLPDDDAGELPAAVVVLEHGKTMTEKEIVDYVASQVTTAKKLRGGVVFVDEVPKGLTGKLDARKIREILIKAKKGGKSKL
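System: Luciferase/luciferin detection reagent, cell-free biochemical luciferase assay | Medium: PBS buffer for ATP | Dosing: Test compounds dosed from 2 mM stocks in 100% DMSO | Timing: 10 min at ambient temperature | Signal: Luminescence measurement of luciferase light output | Evaluation: Luciferase activation, seen as luminescence increase over controls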
NF-kB neuron act = compounds increasing NF-kB expression in human neuronal cells. NF-kB reporter expression; stronger effect = higher value. fold change at 12.5 µM. hit rate 1.6% among 190,000. AID 1239; in the data active = fold change above about 3.3
APP 5'UTR act = activates APP 5'UTR luciferase reporter; SH-SY5Y APP 5'UTR luciferase reporter, luminescence; zero percent = DMSO vehicle wells; activation, % at 2 µM; hit rate 1% among 190,000; AID 1276;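 active = activation above a set limit, based on mean plus 3 SD of controls, cut at about 140% in these data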
PPC-1+TRAIL kill = PPC-1 cancer cell killing with TRAIL present | PPC-1 cells + TRAIL, ATPLite viability luminescence | hit rate 0.41% among 220,000 | cell killing (% activity), % at 4 µM or 5 µM;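 active = cell killing above 50% in the first pass at 4 µM, then a duplicate retest at 5 µM averaging 50% or more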
FLuc inhib CS = Photinus pyralis luciferase inhibition counter-screen. hit rate 1.5% among 200,000. ATPLite firefly luciferase biochemical luminescence, 10 min. inhibition, % at 10 µM. AID 1006;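 active = inhibition above about 50% when tested at 10 µM, limit read from the data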
Numbers stand for hits; - = inactive; . = not tested or not shown; ! = a repeat was not active. Most compounds without a hit are left out; they make up all but 2.2% or so of the library.

SMILES	TRAIL sens C8	FLuc act counter	NF-kB neuron act	APP 5'UTR act	PPC-1+TRAIL kill	FLuc inhib CS
Cc1ccsc1/C=C/c1ccc2cccc(O)c2n1	-	-	5	148	-	-
N#C/C(=C\c1ccc[nH]1)C(=O)Nc1ccccc1[N+](=O)[O-]	-	.	.	.	.	.
Cc1ccc(Nc2nc(-c3ccc(F)cc3)cs2)nc1	-	.	.	.	.	.
O=C(Nc1ccc(N2CCCC2)c(Cl)c1)c1ccc([N+](=O)[O-])o1	87.7	-	4.27	-	-	-
Cc1cc(=O)[nH]c(SCC(=O)N2C(C)CCCC2C)n1 (stereo unspecified)	-	.	.	.	.	.
COc1cc(/C=C2\SC(N)=NC2=O)ccc1O	-	.	.	.	.	.
Nc1nc(-c2ccc3c(c2)OCCO3)cs1	-	-	-	-	-	-
COc1c(Cl)cnn(-c2ccc(C)cc2)c1=O	-	-	-	-	-	-
Nc1nc2ccc(N3CCOCC3)cc2s1	-	-	-	-	-	66
Cc1cccc(/C(N)=N/OC(=O)N2c3ccccc3Sc3ccccc32)c1	-	-	-	-	-	-
Cc1ccc(CNC(=O)c2nn(C)c(C)c2[N+](=O)[O-])cc1	-	-	-	-	-	-
O=C(/C=C/Nc1ccc(Br)cn1)c1cccc(OC(F)F)c1	-	.	.	.	.	.
CCOc1cc(C(=O)OCc2ccc(OC)cc2)ccc1OCC(=O)N1CCOCC1	-	.	.	.	.	.
NS(=O)(=O)c1ccc(NC(=O)COC(=O)Cn2cnc3ccccc3c2=O)cc1	-	.	.	.	.	.
COc1ccc(/C=N/Nc2ccccn2)cc1O	-	.	.	.	-	.
O=C(CCC(=O)c1ccc(Cl)cc1)OCn1nnc2ccccc2c1=O	-	.	.	.	.	.
Cc1ccc(C(=O)O/N=C/c2ccc3c(c2)OCO3)cc1	-	-	-	-	-	58.8
Nc1ccc(-c2nnc(-c3ccc(N)cc3)o2)cc1	-	.	.	.	.	.
CC(C)(C)N/N=C/c1c(O)n(-c2ccc(Cl)cn2)c(=O)c2ccccc12	-	-	-	-	-	-
COc1ccc(C(=O)Nc2nc3ccccc3c(=O)[nH]2)cc1	-	-	4	177	-	-
O=C(Cn1ncc(Cl)c(Cl)c1=O)c1ccc2c(c1)OCCO2	89	.	.	.	.	.
Cc1ccc(C(=O)C(OC(=O)CNS(=O)(=O)c2ccccc2)c2ccccc2)cc1 (stereo unspecified)	-	-	-	-	-	-
COc1cc([N+](=O)[O-])ccc1NC(=O)CSc1nc2ccccc2n1-c1ccccc1	.	-	4.2	-	-	-
Cc1ccc2nc(Cc3ccc(N)cc3)[nH]c2c1	-	-	-	160	-	-
CCOC(=O)Cn1c(-c2ccccn2)nc2ccccc21	-	-	-	-	-	-
SMILES	TRAIL sens C8	FLuc act counter	NF-kB neuron act	APP 5'UTR act	PPC-1+TRAIL kill	FLuc inhib CS
Oc1cccc2ccc(/C=C/c3cccs3)nc12	-	-	-	148	-	-
COc1ccccc1NS(=O)(=O)c1ccc(C(=O)N2CCN(c3ccccn3)CC2)cc1	-	.	.	.	.	.
Cn1c(NC(=O)c2ccc(F)cc2)nc2ccccc21	64	.	.	.	.	.
Oc1ccccc1-c1cc(-c2cccc(F)c2)n[nH]1	-	-	9.9	202	-	-
Cn1cc([N+](=O)[O-])c(C(=O)Nc2nc(-c3ccc(Cl)cc3)cs2)n1	94	-	-	-	-	-
COc1cccc(/C=N/NC(=O)c2cc(-c3cccn3C)n[nH]2)c1O	55	-	-	-	-	-
COc1ccc(Oc2c(Cl)cnn(-c3ccc(C)cc3)c2=O)cc1	61	-	-	-	-	-
CC1CCC(C(C)C)C(OC(=O)Cn2c(-c3ccccc3)[n+](C)c3ccccc32)C1 (stereo unspecified)	58!	-	-	-	-	-
COc1cccc(C=NNc2ccc([N+](=O)[O-])cn2)c1OC	-	.	.	.	.	.
N/C(=N/O)c1nc(N2CCCC2)nc(N(c2ccccc2)c2ccccc2)n1	59	-	-	-	-	-
Cc1ccc2oc(/N=C(\N)NC(=O)C3CC3)nc2c1	50.5	.	.	.	-	.
C=CCn1c(COc2ccccc2)nnc1SC(C)C(=O)N/N=C/c1cc(Cl)ccc1O (stereo unspecified)	-	-	3.5	-	-	-
Cc1ccc(C)c(NC(=O)CN(C)C(C)C(=O)N2CC(C)CC(C)C2)c1 (stereo unspecified)	-	.	.	.	.	.
CCN(Cc1ccccc1)CC(O)COC(c1ccc(OC)cc1)c1ccc(OC)cc1 (stereo unspecified)	-	.	.	.	.	.
COc1cccc(-n2c(SCC(=O)N3CCCCC3)nc3c([nH]c4ccccc43)c2=O)c1	54	-	-	-	-	-
Cc1ccc(C)c(S(=O)(=O)N2CCN(C(=O)c3sccc3C)CC2)c1	-	.	.	.	.	.
Oc1[nH]c2ccccc2c1N=Nc1ccccc1F	-	-	4.1	-	-	-
C=CCn1c(C)cc(C(=O)COc2ncnc3sccc23)c1C	-	-	-	182	-	58
CCOc1ccc(CNC(=S)N/N=C/c2ccc(OC)c(OC)c2)cc1	-	-	-	-	-	-
Cc1ncsc1C(=O)Nc1nc2c(s1)CCCC2	-	-	-	-	-	-
CCN(CC)CCNC(=O)C1(O)c2cc(Br)ccc2NC(=O)N1c1ccccc1 (stereo unspecified)	-	.	.	.	.	.
O=C(Nc1ccccn1)C(=O)Nc1ccccn1	-	.	.	.	-	.
O=C(NC(=S)Nc1nc2c(s1)CCCC2)c1ccccc1	71	-	-	191	-	63
O=C(O)c1ccc(NC(=O)c2ccco2)c(NC(=O)c2ccco2)c1	-	.	.	.	.	.
Cc1ccc2oc(-c3ccccc3)c(C(=O)O)c(=O)c2c1	57	-	4	166	-	-
SMILES	TRAIL sens C8	FLuc act counter	NF-kB neuron act	APP 5'UTR act	PPC-1+TRAIL kill	FLuc inhib CS
O=C1C=CC(=O)c2c(O)c(N3CCN(CCO)CC3)c(Cl)c(O)c21	90	.	.	.	.	.
CCc1nc(N2CCN(C(C)=O)CC2)c2c3c(sc2n1)CC(C(C)(C)C)CC3 (stereo unspecified)	-	.	.	.	.	.
COc1cccc(-n2c(SCC(=O)N3CCc4ccccc43)nnc2-c2c[nH]c3ccccc23)c1	59	-	-	-	-	-
O=C(c1cc(-c2ccc(Cl)cc2)on1)N1CCOCC1	-	-	5	158	-	60
COc1ccc(CNC(=O)CCN2C(=O)[C@@H]3Cc4ccccc4CN3C2=O)cc1	-	.	.	.	.	.
Cc1ccc(C(=O)Nc2ccc3ccccc3c2)cc1	83	.	.	.	.	.
O=C(OCN1C(=O)c2ccccc2C1=O)c1cccc(OC(F)F)c1	-	.	.	.	.	.
COC(=O)[C@]1(C)N[C@H](CN(C)C(=O)Nc2ccc(C)cc2)[C@@H]2C(=O)N(C)C(=O)[C@@H]21	-	.	.	.	.	.
Cc1cc(C(=O)CSc2nncn2C)c(C)n1-c1ccccc1	-	-	4.2	-	-	69
CC(C)(C)NC(=O)CN(CCc1ccccc1)C(=O)c1csnn1	-	-	-	-	.	-
Cn1c(=O)c2cc(NC(=O)CCc3ccc4c(c3)OCO4)ccc2n1Cc1ccc(F)cc1	-	.	.	.	.	.
Cc1cccn2cc(-c3cc4ccccc4oc3=O)nc12	-	-	3.9	-	-	-
Cc1ccc(NC(=O)CSC2=NN3CCCC(=O)N=C3S2)c(C)c1	-	-	3.3	-	-	-
Cc1ccc2c(c1)C(=NC1CCCCC1)c1cc3ccccc3nc1-2	64	-	5.3	178	-	-
Cc1nc(N2CCCCC2)c2c(-c3cccs3)csc2n1	-	-	7.8	-	-	-
